The source of these data is ChEMBL document CHEMBL4257555, “Small molecule cores demonstrate non-competitive inhibition of lactate dehydrogenase” (Medchemcomm, 2018).

Data set [1] has as its target L-lactate dehydrogenase B chain (Sus scrofa) (UniProt P00336). As to the kind of experiment: Binding affinity to porcine heart LDH at 2.14 mM measured every 2 mins for 10 mins by dynamic light scattering analysis. The method in brief: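 DLS on filtered samples of 80 μN phLDH, 4 μM NADH and 2.14 mM inhibitor in 100 mM sodium phosphate pH 7.2 at room temperature. Autocorrelation functions and particle size distributions collected every 2 min for 10 min.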

Data set [2] has the same target. As to the kind of experiment: Inhibition of oxamate binding to porcine heart LDH assessed as relative fluorescence intensity at 1000 uM using pyruvate as substrate and NADH as cofactor measured after 2 hrs by fluorescence spectra analysis (reference value: 0.775 +/- 0.013 a.u.).
Data set [3] has the same target. As to the kind of experiment: Inhibition of porcine heart LDH assessed as enzymatic hydride transfer lifetime using pyruvate as substrate and NADH as cofactor measured after 2 hrs by stopped flow spectrometric analysis (reference value: 3.73 +/- 0.0901 ms).
Data set [4] shares this target. Kind of data set: Inhibition of oxamate binding to porcine heart LDH assessed as emission maximum at 1000 uM using pyruvate as substrate and NADH as cofactor measured after 2 hrs by fluorescence spectra analysis (reference value: 452.9 +/- 0.3 nanometer).
Data set [5] concerns CC(=O)Nc1cccc(O)c1. As to the kind of experiment: Non-competitive inhibition of porcine heart LDH assessed as Kcat for cofactor at 300 uM using pyruvate as substrate and NADH as cofactor measured after 2 hrs by Michaelis-Menten plot analysis (reference value: 221 +/- 10 /sec). As to conditions: Sus scrofa.
Data set [6] has as its system CC(=O)Nc1cccc(O)c1. Kind of data set: Mixed inhibition of porcine heart LDH assessed as substrate Kcat at 300 uM using pyruvate as substrate and NADH as cofactor measured after 2 hrs by Michaelis-Menten plot analysis (reference value: 232 +/- 13 /sec). As to conditions: Sus scrofa.
Data set [7] deals with CC(=O)Nc1cccc(O)c1. As to the kind of experiment: Mixed inhibition of porcine heart LDH assessed as substrate Kcat at 100 uM using pyruvate as substrate and NADH as cofactor measured after 2 hrs by Michaelis-Menten plot analysis (reference value: 232 +/- 13 /sec). As to conditions: Sus scrofa.
Data set [8] has as its system CC(=O)Nc1cccc(O)c1. As to the kind of experiment: (§1) Mixed inhibition of porcine heart LDH assessed as apparent Km for substrate at 100 uM using pyruvate as substrate and NADH as cofactor measured after 2 hrs by Michaelis-Menten plot analysis (reference value: 73 +/- 10 uM). As to conditions: Sus scrofa.
For data set [9], the system named is NC(=O)c1cc(O)cc(O)c1. The description is as §1. As to conditions: Sus scrofa.
In data set [10] the test system is NC(=O)c1cc(O)cc(O)c1. As to the kind of experiment: Mixed inhibition of porcine heart LDH assessed as substrate Kcat at 100 uM using pyruvate as substrate and NADH as cofactor measured after 2 hrs by Michaelis-Menten plot analysis (reference value: 319 +/- 8 /sec). As to conditions: Sus scrofa.
Data set [11] has as its system CC(=O)Nc1cccc(O)c1. Kind of data set: Non-competitive inhibition of porcine heart LDH assessed as apparent Km for cofactor at 300 uM using pyruvate as substrate and NADH as cofactor measured after 2 hrs by Michaelis-Menten plot analysis (reference value: 8 +/- 2 uM). As to conditions: Sus scrofa.
In data set [12] the test system is NC(=O)c1cc(O)cc(O)c1. Kind of data set: Mixed inhibition of porcine heart LDH assessed as substrate Kcat at 300 uM using pyruvate as substrate and NADH as cofactor measured after 2 hrs by Michaelis-Menten plot analysis (reference value: 319 +/- 8 /sec). As to conditions: Sus scrofa.
Data set [13] concerns NC(=O)c1cc(O)cc(O)c1. Kind of data set: Mixed inhibition of porcine heart LDH assessed as substrate Kcat at 25 uM using pyruvate as substrate and NADH as cofactor measured after 2 hrs by Michaelis-Menten plot analysis (reference value: 319 +/- 8 /sec). As to conditions: Sus scrofa.
For data set [14], the system named is NC(=O)c1cc(O)cc(O)c1. As to the kind of experiment: Mixed inhibition of porcine heart LDH assessed as substrate Kcat at 10 uM using pyruvate as substrate and NADH as cofactor measured after 2 hrs by Michaelis-Menten plot analysis (reference value: 319 +/- 8 /sec). As to conditions: Sus scrofa.
The test system of data set [15] is CC(=O)Nc1cccc(O)c1. Kind of data set: Mixed inhibition of porcine heart LDH assessed as substrate Kcat at 25 uM using pyruvate as substrate and NADH as cofactor measured after 2 hrs by Michaelis-Menten plot analysis (reference value: 232 +/- 13 /sec). As to conditions: Sus scrofa.
The test system of data set [16] is NC(=O)c1cc(O)cc(O)c1. Kind of data set: Mixed inhibition of porcine heart LDH assessed as substrate Kcat at 50 uM using pyruvate as substrate and NADH as cofactor measured after 2 hrs by Michaelis-Menten plot analysis (reference value: 319 +/- 8 /sec). As to conditions: Sus scrofa.
Data set [17] has as its system CC(=O)Nc1cccc(O)c1. Kind of data set: (§2) Mixed inhibition of porcine heart LDH assessed as apparent Km for substrate at 50 uM using pyruvate as substrate and NADH as cofactor measured after 2 hrs by Michaelis-Menten plot analysis (reference value: 73 +/- 10 uM). As to conditions: Sus scrofa.
Data set [18] has as its system NC(=O)c1cc(O)cc(O)c1. The description is as §2. As to conditions: Sus scrofa.
Data set [19] deals with CC(=O)Nc1cccc(O)c1. Kind of data set: Non-competitive inhibition of porcine heart LDH assessed as Kcat for cofactor at 50 uM using pyruvate as substrate and NADH as cofactor measured after 2 hrs by Michaelis-Menten plot analysis (reference value: 221 +/- 10 /sec). As to conditions: Sus scrofa.
The subject of data set [20] is CC(=O)Nc1cccc(O)c1. Kind of data set: (§3) Mixed inhibition of porcine heart LDH assessed as apparent Km for substrate at 10 uM using pyruvate as substrate and NADH as cofactor measured after 2 hrs by Michaelis-Menten plot analysis (reference value: 73 +/- 10 uM). As to conditions: Sus scrofa.
In data set [21] the test system is NC(=O)c1cc(O)cc(O)c1. Described as §3. As to conditions: Sus scrofa.
In data set [22] the test system is CC(=O)Nc1cccc(O)c1. Kind of data set: Mixed inhibition of porcine heart LDH assessed as substrate Kcat at 50 uM using pyruvate as substrate and NADH as cofactor measured after 2 hrs by Michaelis-Menten plot analysis (reference value: 232 +/- 13 /sec). As to conditions: Sus scrofa.
The subject of data set [23] is CC(=O)Nc1cccc(O)c1. As to the kind of experiment: Non-competitive inhibition of porcine heart LDH assessed as apparent Km for cofactor at 50 uM using pyruvate as substrate and NADH as cofactor measured after 2 hrs by Michaelis-Menten plot analysis (reference value: 8 +/- 2 uM). As to conditions: Sus scrofa.
In data set [24] the test system is CC(=O)Nc1cccc(O)c1. Kind of data set: (§4) Mixed inhibition of porcine heart LDH assessed as apparent Km for substrate at 25 uM using pyruvate as substrate and NADH as cofactor measured after 2 hrs by Michaelis-Menten plot analysis (reference value: 73 +/- 10 uM). As to conditions: Sus scrofa.
Data set [25] concerns NC(=O)c1cc(O)cc(O)c1. The description is as §4. As to conditions: Sus scrofa.
Data set [26] deals with CC(=O)Nc1cccc(O)c1. Kind of data set: (§5) Mixed inhibition of porcine heart LDH assessed as apparent Km for substrate at 300 uM using pyruvate as substrate and NADH as cofactor measured after 2 hrs by Michaelis-Menten plot analysis (reference value: 73 +/- 10 uM). As to conditions: Sus scrofa.
Data set [27] relates to NC(=O)c1cc(O)cc(O)c1. The description is as §5. As to conditions: Sus scrofa.
Data set [28] has as its system CC(=O)Nc1cccc(O)c1. Kind of data set: Mixed inhibition of porcine heart LDH assessed as substrate Kcat at 10 uM using pyruvate as substrate and NADH as cofactor measured after 2 hrs by Michaelis-Menten plot analysis (reference value: 232 +/- 13 /sec). As to conditions: Sus scrofa.
The target in data set [29] is L-lactate dehydrogenase B chain (Sus scrofa) (UniProt P00336). As to the kind of experiment: Activation of porcine heart LDH at 1 mM using pyruvate as substrate and NADH as cofactor measured after 2 hrs by stopped-flow spectrometric method relative to control. The method in brief:
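Pig heart LDH buffer-exchanged into 100 mM sodium phosphate pH 7.2, then preincubated 2 h at 4 °C with inhibitor. Final: 5 nN enzyme, 100 μM NADH, 300 μM sodium pyruvate, 37 °C. Stopped-flow mixing of enzyme:NADH:inhibitor with pyruvate, NADH loss read at 340 nm. Initial rates are linear fits averaged over five shots and expressed relative to uninhibited enzyme.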

Data set [30] shares this target. As to the kind of experiment: Inhibition of oxamate binding to porcine heart LDH assessed as relative fluorescence intensity at 961 uM using pyruvate as substrate and NADH as cofactor measured after 2 hrs by fluorescence spectra analysis (reference value: 0.775 +/- 0.013 a.u.).
The target is the same in data set [31]. Kind of data set: Inhibition of oxamate binding to porcine heart LDH assessed as emission maximum at 961 uM using pyruvate as substrate and NADH as cofactor measured after 2 hrs by fluorescence spectra analysis (reference value: 452.9 +/- 0.3 nanometer).
For data set [32] the target is unchanged. As to the kind of experiment: Inhibition of oxamate binding to porcine heart LDH assessed as relative fluorescence intensity at 35 uM using pyruvate as substrate and NADH as cofactor measured after 2 hrs by fluorescence spectra analysis (reference value: 0.775 +/- 0.013 a.u.).
The target is the same in data set [33]. Kind of data set: Inhibition of oxamate binding to porcine heart LDH assessed as emission maximum at 6 uM using pyruvate as substrate and NADH as cofactor measured after 2 hrs by fluorescence spectra analysis (reference value: 452.9 +/- 0.36 nanometer).
For data set [34] the target is unchanged. Kind of data set: Inhibition of oxamate binding to porcine heart LDH assessed as relative fluorescence intensity at 6 uM using pyruvate as substrate and NADH as cofactor measured after 2 hrs by fluorescence spectra analysis (reference value: 0.775 +/- 0.013 a.u.).
The target is the same in data set [35]. As to the kind of experiment: Inhibition of oxamate binding to porcine heart LDH assessed as emission maximum at 35 uM using pyruvate as substrate and NADH as cofactor measured after 2 hrs by fluorescence spectra analysis (reference value: 452.9 +/- 0.3 nanometer).

The source made the active and inactive calls. The rule behind the calls is not given here.

Chain of L-lactate dehydrogenase B chain (Sus scrofa), P00336 (P00336 whole entry): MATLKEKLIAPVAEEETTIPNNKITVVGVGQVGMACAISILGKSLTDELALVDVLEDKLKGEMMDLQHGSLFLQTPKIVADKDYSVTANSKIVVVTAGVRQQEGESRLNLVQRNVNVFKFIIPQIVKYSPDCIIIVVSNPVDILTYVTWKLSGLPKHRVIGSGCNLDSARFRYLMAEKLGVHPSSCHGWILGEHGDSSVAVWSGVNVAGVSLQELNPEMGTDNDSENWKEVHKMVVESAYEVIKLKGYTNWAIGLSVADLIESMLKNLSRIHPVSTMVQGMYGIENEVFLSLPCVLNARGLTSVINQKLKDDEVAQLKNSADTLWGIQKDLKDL
Chain of L-lactate dehydrogenase B chain (Sus scrofa) (P00336 whole entry): as above

With `CC(=O)Nc1cccc(O)c1`, in [1], the outcome was Active. In addition, in [2], the RFU is 0.793 a.u. In [3], the TIME worked out at 1.09e-06 h. For the same compound, in [4], the Activity was 449 nm.
The term kcat denotes the maximal rate divided by the concentration of active sites. By Km is commonly meant the concentration of substrate that gives half-maximal velocity. Turning to “L-lactate dehydrogenase B chain (Sus scrofa), P00336”, the kcat in the data set with CC(=O)Nc1cccc(O)c1 [5] was determined as 191 s⁻¹; in the data set with CC(=O)Nc1cccc(O)c1 [6], 132 s⁻¹; in the data set with CC(=O)Nc1cccc(O)c1 [7], 211 s⁻¹; in the data set with NC(=O)c1cc(O)cc(O)c1 [10], 216 s⁻¹; in the data set with NC(=O)c1cc(O)cc(O)c1 [12] it was 176 s⁻¹; in the data set with NC(=O)c1cc(O)cc(O)c1 [13] it was 229 s⁻¹. In addition, the turnover number (kcat) was determined as 281 s⁻¹ in the data set with NC(=O)c1cc(O)cc(O)c1 [14]; 190 s⁻¹ in the data set on CC(=O)Nc1cccc(O)c1 [15]; 242 s⁻¹ in the data set with NC(=O)c1cc(O)cc(O)c1 [16]; 190 s⁻¹ in the data set on CC(=O)Nc1cccc(O)c1 [19]; 175 s⁻¹ with CC(=O)Nc1cccc(O)c1 [22]; 211 s⁻¹ with CC(=O)Nc1cccc(O)c1 [28]. The Km with CC(=O)Nc1cccc(O)c1 [8] turned out to be 163 µM; in the data set on NC(=O)c1cc(O)cc(O)c1 [9], 116 µM; in the data set on CC(=O)Nc1cccc(O)c1 [11], 7 µM; with CC(=O)Nc1cccc(O)c1 [17] it was 155 µM; in the data set with NC(=O)c1cc(O)cc(O)c1 [18], 102 µM; in the data set with CC(=O)Nc1cccc(O)c1 [20], 98 µM. In addition, the Km with NC(=O)c1cc(O)cc(O)c1 [21] turned out to be 87 µM; in the data set on CC(=O)Nc1cccc(O)c1 [23], 7 µM; in the data set with CC(=O)Nc1cccc(O)c1 [24], 98 µM; in the data set with NC(=O)c1cc(O)cc(O)c1 [25] it was 90 µM; in the data set with CC(=O)Nc1cccc(O)c1 [26], 133 µM; in the data set with NC(=O)c1cc(O)cc(O)c1 [27] it was 111 µM.
In [29], `N[C@@H](Cc1c[nH]c2ccccc12)C(=O)O` returned an Activity of under 24%.
On to `NC(=O)c1cc(O)cc(O)c1`, for which the RFU in [30] was 0.773 a.u; in data set [32], 0.759 a.u; in [34] it was 0.764 a.u. Besides, the outcome in data set [1] was Active. For the same compound, the Activity in data set [31] turned out to be 455 nm; in data set [33] it was 453 nm; in data set [35] it was 453 nm.
For the compound `CC(=O)Nc1ccccc1`, the result in [1] was Active.
